Activity calls are given as the source filed them. The calls are words filed in the database; no cut-off is given here.
How the values were obtained:
PC-3 [1] = assay: Cell cycle arrest in human PC3 cells assessed as cell accumulation at S phase at 10 uM incubated for 24 hrs by propidium iodide staining based flow cytometry analysis relative to control; format: functional
PC-3 [2] = assay: Induction of cellular senescence in human PC3 cells assessed as increase in nuclear size at 10 uM incubated for 24 hrs by phase contrast microscopy; format: functional, cell-based
In short: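 LN229 and PC3 cells, 12×10^4 per well in 6-well plates, treated with 10 µM compound for 24 h. Senescence-associated β-gal staining: fixed in 2% formaldehyde/0.2% glutaraldehyde for 10 min at RT, stained with 1 mg/mL X-gal at 37 °C for 24 h without CO2. Blue cells counted in at least 10 fields at 10x and given as percent of total; four independent experiments. Morphology viewed by phase contrast at ×100.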

LN-229 [3] = assay: Antiproliferative activity against human LN229 cells assessed as reduction in cell viability at 10 uM incubated for 48 hrs in presence of Cu2+ ion by MTT assay; format: functional, cell-based
In short: (§1)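 LN229 and PC3 cells plated, then 24 h later given 10 µM compound with or without 15 µM ZnCl2, CuCl2, FeCl2 or FeCl3 for 48 h. Medium replaced, MTT (12 mM solution) added for 4 h, formazan dissolved in DMSO, absorbance read at 540 nm. Percent viable versus untreated; mean ± SD of three experiments in triplicate.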

PC-3 [4] = assay: Cell cycle arrest in human PC3 cells assessed as cell accumulation at G1 phase at 10 uM incubated for 48 hrs by propidium iodide staining based flow cytometry analysis relative to control; format: functional
Homo sapiens [5] = species: Homo sapiens; assay: Antiproliferative activity against human JMV2 cells assessed as reduction in cell viability at 10 uM incubated for 48 hrs by cell titer-glo assay; format: functional, cell-based
In short: (§2)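 Cells plated and treated 24 h later with 10 µM compound for 48 h; viable cells quantified by CellTiter-Glo ATP luminescence. Expressed as percentage of viable cells relative to untreated; mean ± SD of three independent experiments, each in triplicate.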

U-87 MG [6] = assay: Antiproliferative activity against human U87MG cells assessed as reduction in cell viability at 10 uM incubated for 48 hrs by cell titer-glo assay; format: functional, cell-based; conditions: U-87MG ATCC; in short: as §2
LN-229 [7] = assay: Cell cycle arrest in human LN229 cells assessed as cell accumulation at S phase at 10 uM incubated for 24 hrs by propidium iodide staining based flow cytometry analysis relative to control; format: functional
SW-620 = assay: Antiproliferative activity against human SW620 cells assessed as reduction in cell viability at 10 uM incubated for 48 hrs by cell titer-glo assay; format: functional, cell-based; in short: as §2
LN-229 [8] = assay: Inhibition of colony formation in human LN229 cells at 10 uM incubated for 4 hrs by crystal violet staining based colony counting method; format: functional, cell-based
In short: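 LN229 and PC3 cells treated for 4 h with compound (10 µM) or with etoposide (30 µM positive control), washed, trypsinized and replated at 3000 cells per 60-mm plate. Colonies grown 7–10 days, fixed and stained with 0.5% crystal violet in 70% ethanol, and counted. Reported as percent of control; four independent experiments, each in duplicate.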

Homo sapiens [9] = species: Homo sapiens; assay: Induction of apoptosis in human JMV2 cells assessed as increase in caspase-3/7 activation at 10 uM incubated for 48 hrs by luminometric caspase-glo 3/7 assay; format: functional, cell-based
In short: (§3)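 Cells in RPMI or DMEM with 10% heat-inactivated FBS and penicillin/streptomycin, 37 °C, 5% CO2, treated with 10 µM compound for 48 h. Caspase-3 and caspase-7 activity read by luminescent Caspase-Glo 3/7 assay, reported as fold induction over untreated cells; mean ± SD of three independent experiments, each in triplicate.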

Fibroblast = assay: Cytotoxicity against human Fibroblast assessed as reduction in cell viability incubated for 48 hrs by cell titer-glo assay; format: cell-based
In short: (§4)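 Dose-response: cells plated, treated 24 h later for 48 h, then ATP measured by CellTiter-Glo luminescence. IC50 given as mean ± SD from three independent experiments, each in triplicate. Fibroblasts came from individuals. Cells were kept in RPMI or DMEM with 10% heat-inactivated FBS and penicillin/streptomycin at 37 °C, 5% CO2.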

LN-229 [10] = assay: Induction of cellular senescence in human LN229 cells assessed as increase in beta-gal-positive cells at 10 uM incubated for 24 hrs by X-Gal staining based microscopic assay relative to control; format: functional
U-87 MG [11] = assay: Cell cycle arrest in human U87MG cells assessed as increase in cell accumulation at G0/G1 phase at 10 uM incubated for 24 hrs by propidium iodide staining based flow cytometry analysis; format: functional; conditions: U-87MG ATCC
LN-229 [12] = assay: Antiproliferative activity against human LN229 cells assessed as reduction in cell viability at 10 uM incubated for 48 hrs in presence of Zn2+ ion by MTT assay; format: functional, cell-based; in short: as §1
LN-229 [13] = assay: Induction of cell morphological changes in human LN229 cells assessed as random membrane blebbing at 10 uM incubated for 24 to 48 hrs by phase contrast microscopy; format: functional, cell-based
In short: (§5)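 LN229 and PC3 cells exposed to 10 µM compound for the indicated time-points, then imaged live by phase-contrast microscopy for morphology.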

LN-229 [14] = assay: Induction of cell morphological changes in human LN229 cells assessed as loss of cell adherence at 10 uM incubated for 24 to 48 hrs by phase contrast microscopy; format: functional, cell-based; in short: as §5
PC-3 [15] = assay: Cell cycle arrest in human PC3 cells assessed as cell accumulation at sub-G1 phase at 10 uM incubated for 48 hrs by propidium iodide staining based flow cytometry analysis relative to control; format: functional
PC-3 [16] = assay: Cell cycle arrest in human PC3 cells assessed as cell accumulation at G1 phase at 10 uM incubated for 24 hrs by propidium iodide staining based flow cytometry analysis relative to control; format: functional
PC-3 [17] = assay: Antiproliferative activity against human PC3 cells assessed as reduction in cell viability at 10 uM incubated for 48 hrs in presence of Fe3+ ion by MTT assay; format: functional, cell-based; in short: as §1
PC-3 [18] = assay: Induction of apoptosis in human PC3 cells assessed as early apoptotic cells at 10 uM incubated for 72 hrs by annexin V-FITC and propidium iodide staining based flow cytometry analysis (reference value: 0.24 %); format: functional
U-87 MG [19] = assay: Cell cycle arrest in human U87MG cells assessed as decrease in cell accumulation at G2 phase at 10 uM incubated for 24 hrs by propidium iodide staining based flow cytometry analysis; format: functional; conditions: U-87MG ATCC
Jurkat = assay: Cell cycle arrest in human Jurkat cells assessed as increase in cell accumulation at G0/G1 phase at 10 uM incubated for 24 hrs by propidium iodide staining based flow cytometry analysis; format: functional
Z-138 [20] = assay: Induction of apoptosis in human Z138 cells assessed as increase in caspase-3/7 activation at 10 uM incubated for 48 hrs by luminometric caspase-glo 3/7 assay; format: functional, cell-based; in short: as §3
JeKo-1 = assay: Antiproliferative activity against human JeKo1 cells assessed as reduction in cell viability at 10 uM incubated for 48 hrs by cell titer-glo assay; format: functional, cell-based; in short: as §2
Z-138 [21] = assay: Antiproliferative activity against human Z138 cells assessed as reduction in cell viability incubated for 48 hrs by cell titer-glo assay; format: functional, cell-based; conditions: Z-138, 48 h; in short: as §4
PC-3 [22] = assay: Antiproliferative activity against human PC3 cells assessed as reduction in cell viability at 10 uM incubated for 48 hrs in presence of Zn2+ ion by MTT assay; format: functional, cell-based; in short: as §1
Homo sapiens [23] = species: Homo sapiens; assay: Induction of apoptosis in human UPN2 cells assessed as increase in caspase-3/7 activation at 10 uM incubated for 48 hrs by luminometric caspase-glo 3/7 assay; format: functional, cell-based; in short: as §3

| SMILES | Activity (PC-3 [1]) [%] | Activity (PC-3 [2]) | Activity (LN-229 [3]) | Activity (PC-3 [4]) [%] | Activity (Homo sapiens [5]) | Activity (U-87 MG [6]) | Activity (LN-229 [7]) [%] | Activity (SW-620) | inhibition (LN-229 [8]) | Activity (Homo sapiens [9]) | IC50 (Fibroblast) [µM] | Activity (LN-229 [10]) | Activity (U-87 MG [11]) | Activity (LN-229 [12]) | Activity (LN-229 [13]) | Activity (LN-229 [14]) | Activity (PC-3 [15]) [%] | Activity (PC-3 [16]) [%] | Activity (PC-3 [17]) | Activity (PC-3 [18]) [%] | further results |
| --- | --- | --- | --- | --- | --- | --- | --- | --- | --- | --- | --- | --- | --- | --- | --- | --- | --- | --- | --- | --- | --- |
| c1ccc(CNCCN(CCNCc2ccccn2)Cc2ccc3ccccc3c2)nc1 | 8.9 | Active | inactive | 73.4 | Active | Active | 14.8 | Active | inactive | Active | 29.7 | 90% | Active | inactive | Active | Active | 4.8 | 73.7 | Active | 14.7 | Activity (U-87 MG [19]): Active; Activity (Jurkat): Active; Activity (Z-138 [20]): Active; Activity (JeKo-1): Active; IC50 (Z-138 [21]): 3.07 µM; Activity (PC-3 [22]): inactive; Activity (Homo sapiens [23]): Active |
| CN(CCNCc1ccccn1)CCNCc1ccccn1 | 9.2 | Active | inactive | 57.2 | Active | Active | 15.6 | Active | inactive | Active | 20.5 | Active | Active | inactive | Active | Active | 19.6 | 71.1 | Active | 14.27 | Activity (U-87 MG [19]): Active; Activity (Jurkat): Active; Activity (Z-138 [20]): Active; Activity (JeKo-1): Active; IC50 (Z-138 [21]): 4.85 µM; Activity (PC-3 [22]): inactive; Activity (Homo sapiens [23]): Active |

Source: ChEMBL document CHEMBL4376884, “Toward a Rational Design of Polyamine-Based Zinc-Chelating Agents for Cancer Therapies” (J Med Chem, 2020)
